In ChEMBL document CHEMBL1153146, “Novel potent apoA-I peptide mimetics that stimulate cholesterol efflux and pre-beta particle formation in vitro” (Bioorg Med Chem Lett, 2010):
Starred links: 1 amine or outer side, 2 acyl side, 3 side chain; linkers in the order of their positions; H or OH if unused. Positions of bridges follow the written chain, without caps; N, C: chain ends. Non-standard residues stand in square brackets, D forms with d. Residues, ends and D or L forms follow the SMILES beside them. X1 = O=C([C@@H](CCCCC=[*:3])N[*:1])[*:2]; X2 = O=C([C@H](CCCCCC=[*:3])N[*:1])[*:2]; Gla = N[C@@H](CC(C(=O)O)C(=O)O)C(=O)O; Aib = CC(C)(N)C(=O)O

Columns and labels:
[1] = test system: RAW264.7; assay: Cytotoxicity against mouse RAW264.7 cells after 24 hrs by MTT assay; format: cell-based; settings: RAW264.7, 24 h
Outline: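 RAW macrophage cytotoxicity examined at peptide concentrations up to 160 µM.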

[2] = Toxicity in human RBC assessed as hemolysis; format: cell-based, Erythrocyte; settings: red blood cells (RBC)
Outline: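 Red blood cell lysis assay; cytotoxicity reported as IC50 in µM.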

[3] = test system: RAW264.7; assay: Induction of [3H]cholesterol efflux in mouse RAW264.7 cells at 30 uM after 24 hrs by scintillation counting; format: functional, cell-based
[4] = test system: RAW264.7; assay: Induction of [3H]cholesterol efflux in mouse RAW264.7 cells after 24 hrs by scintillation counting; format: functional, cell-based
Outline: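 Cholesterol efflux from RAW macrophages; EC50 reported in µM as the mean of three experiments.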

[5] = Mus musculus, RAW264.7, read-out: EC50

EC50 [4, 5] [µM]	EC50 ([4]; raw264.7)	Molecule	IC50 [1] [µM]	IC50 [2] [µM]	cholesterol efflux [3] [%]
–	–	CC(C)C[C@H](NC(=O)[C@H](CCCCN)NC(=O)[C@H](CCC(N)=O)NC(=O)[C@H](CCCCN)NC(=O)[C@H]1CCC/C=C\CCC[C@@H](NC(=O)[C@H](CCC(=O)O)NC(=O)[C@H](CC(N)=O)NC(=O)[C@H](CC(C)C)NC(=O)[C@H](CCCCN)NC(=O)[C@H](CCC(=O)O)NC(=O)[C@H](CCCNC(=N)N)NC(=O)[C@H](Cc2ccccc2)NC(=O)[C@H](CCC(=O)O)NC(=O)[C@H](CC(=O)O)NC(=O)[C@H](CC(C)C)NC(=O)[C@@H](NC(=O)[C@@H]2CCCN2)C(C)C)C(=O)N[C@@H](CC(C)C)C(=O)N[C@@H](CCC(=O)O)C(=O)N[C@@H](C)C(=O)N1)C(=O)N[C@@H](CCCCN)C(=O)O	> 160	> 160	2
46	–	C=CCCC[C@@H](NC(=O)[C@H](CCC(=O)O)NC(=O)[C@H](CC(N)=O)NC(=O)[C@H](CC(C)C)NC(=O)[C@@H](CCCC=C)NC(=O)[C@H](CCC(=O)O)NC(=O)[C@H](CCCNC(=N)N)NC(=O)[C@H](Cc1ccccc1)NC(=O)[C@H](CCC(=O)O)NC(=O)[C@H](CC(=O)O)NC(=O)[C@H](CC(C)C)NC(=O)[C@@H](NC(=O)[C@@H]1CCCN1)C(C)C)C(=O)N[C@@H](CC(C)C)C(=O)N[C@@H](CCC(=O)O)C(=O)N[C@@H](C)C(=O)N[C@@H](CC(C)C)C(=O)N[C@@H](CCCCN)C(=O)N[C@@H](CCC(N)=O)C(=O)N[C@@H](CCCCN)C(=O)N[C@@H](CC(C)C)C(=O)N[C@@H](CCCCN)C(=O)O	> 160	> 160	–
10	–	CC(C)C[C@H](NC(=O)[C@H](C)NC(=O)[C@H](CCC(=O)O)NC(=O)[C@H](CC(C)C)NC(=O)[C@H]1CCC/C=C\CCC[C@@H](NC(=O)[C@H](CCC(=O)O)NC(=O)[C@H](CCCNC(=N)N)NC(=O)[C@H](Cc2ccccc2)NC(=O)[C@H](CCC(=O)O)NC(=O)[C@H](CC(=O)O)NC(=O)[C@H](CC(C)C)NC(=O)[C@@H](NC(=O)[C@@H]2CCCN2)C(C)C)C(=O)N[C@@H](CC(C)C)C(=O)N[C@@H](CC(N)=O)C(=O)N[C@@H](CCC(=O)O)C(=O)N1)C(=O)N[C@@H](CCCCN)C(=O)N[C@@H](CCC(N)=O)C(=O)N[C@@H](CCCCN)C(=O)N[C@@H](CC(C)C)C(=O)N[C@@H](CCCCN)C(=O)O	> 160	> 160	–
1.3	–	C=CCCCCC[C@H](NC(=O)[C@H](CCC(=O)O)NC(=O)[C@H](CC(=O)O)NC(=O)[C@H](CC(C)C)NC(=O)[C@@H](NC(=O)[C@@H]1CCCN1)C(C)C)C(=O)N[C@@H](CCCNC(=N)N)C(=O)N[C@@H](CCC(=O)O)C(=O)N[C@@H](CCCCN)C(=O)N[C@@H](CC(C)C)C(=O)N[C@@H](CC(N)=O)C(=O)N[C@H](CCC(=O)O)C(=O)N[C@@H](CCCCC=C)C(=O)N[C@H](CC(C)C)C(=O)N[C@H](CCC(=O)O)C(=O)N[C@H](C)C(=O)N[C@H](CC(C)C)C(=O)N[C@H](CCCCN)C(=O)N[C@H](CCC(N)=O)C(=O)N[C@H](CCCCN)C(=O)N[C@H](CC(C)C)C(=O)N[C@H](CCCCN)C(=O)O	> 160	> 160	–
–	Not Active	CC(C)C[C@H](NC(=O)[C@H](C)NC(=O)[C@H](CCC(=O)O)NC(=O)[C@H](CC(C)C)NC(=O)[C@@H]1CCC/C=C\CCC[C@@H](NC(=O)[C@H](CCC(=O)O)NC(=O)[C@H](CCCNC(=N)N)NC(=O)[C@H](Cc2ccccc2)NC(=O)[C@H](CCC(=O)O)NC(=O)[C@H](CC(=O)O)NC(=O)[C@H](CC(C)C)NC(=O)[C@@H](NC(=O)[C@@H]2CCCN2)C(C)C)C(=O)N[C@@H](CC(C)C)C(=O)N[C@@H](CC(N)=O)C(=O)N[C@@H](CCC(=O)O)C(=O)N1)C(=O)N[C@@H](CCCCN)C(=O)N[C@@H](CCC(N)=O)C(=O)N[C@@H](CCCCN)C(=O)N[C@@H](CC(C)C)C(=O)N[C@@H](CCCCN)C(=O)O	> 160	> 160	–
–	–	C=CCCC[C@@H](NC(=O)[C@H](C)NC(=O)[C@H](CCC(=O)O)NC(=O)[C@H](CC(C)C)NC(=O)[C@@H](CCCC=C)NC(=O)[C@H](CCC(=O)O)NC(=O)[C@H](CC(N)=O)NC(=O)[C@H](CC(C)C)NC(=O)[C@H](CCCCN)NC(=O)[C@H](CCC(=O)O)NC(=O)[C@H](CCCNC(=N)N)NC(=O)[C@H](Cc1ccccc1)NC(=O)[C@H](CCC(=O)O)NC(=O)[C@H](CC(=O)O)NC(=O)[C@H](CC(C)C)NC(=O)[C@@H](NC(=O)[C@@H]1CCCN1)C(C)C)C(=O)N[C@@H](CCCCN)C(=O)N[C@@H](CCC(N)=O)C(=O)N[C@@H](CCCCN)C(=O)N[C@@H](CC(C)C)C(=O)N[C@@H](CCCCN)C(=O)O	> 160	> 160	3
234	–	CC(C)C[C@H](NC(=O)[C@H](C)NC(=O)[C@H](CCC(=O)O)NC(=O)[C@H](CC(N)=O)NC(=O)[C@H](CC(C)C)NC(=O)[C@H](CCCCN)NC(=O)[C@H](CCC(=O)O)NC(=O)[C@H](CCCNC(=N)N)NC(=O)[C@H](Cc1ccccc1)NC(=O)[C@H](CCC(=O)O)NC(=O)[C@H](CC(=O)O)NC(=O)[C@H](CC(C)C)NC(=O)[C@@H](NC(=O)[C@@H]1CCCN1)C(C)C)C(=O)N[C@@H](CC(C(=O)O)C(=O)O)C(=O)N[C@@H](C)C(=O)N[C@@H](CC(C)C)C(=O)N[C@@H](CCCCN)C(=O)N[C@@H](CCC(N)=O)C(=O)N[C@@H](CCCCN)C(=O)N[C@@H](CC(C)C)C(=O)N[C@@H](CCCCN)C(=O)O (H-PVLDEFREKLNEAL[Gla]ALKQKLK-OH)	> 160	75	–
23	–	CC(C)C[C@H](NC(=O)[C@H](CCCCN)NC(=O)[C@H](CCC(N)=O)NC(=O)[C@H](CCCCN)NC(=O)[C@H](CC(C)C)NC(=O)C(C)(C)NC(=O)[C@H](CCC(=O)O)NC(=O)[C@H](CC(C)C)NC(=O)C(C)(C)NC(=O)[C@H](CCC(=O)O)NC(=O)[C@H](CC(N)=O)NC(=O)[C@H](CC(C)C)NC(=O)[C@H](CCCCN)NC(=O)[C@H](CCC(=O)O)NC(=O)[C@H](CCCNC(=N)N)NC(=O)[C@H](Cc1ccccc1)NC(=O)[C@H](CCC(=O)O)NC(=O)[C@H](CC(=O)O)NC(=O)[C@H](CC(C)C)NC(=O)[C@@H](NC(=O)[C@@H]1CCCN1)C(C)C)C(=O)N[C@@H](CCCCN)C(=O)O (H-PVLDEFREKLNE[Aib]LE[Aib]LKQKLK-OH)	> 160	> 160	–
41	–	CC(C)C[C@H](NC(=O)[C@H](C)NC(=O)[C@H](CC(C(=O)O)C(=O)O)NC(=O)[C@H](CC(C)C)NC(=O)C(C)(C)NC(=O)[C@H](CCC(=O)O)NC(=O)[C@H](CC(N)=O)NC(=O)[C@H](CC(C)C)NC(=O)[C@H](CCCCN)NC(=O)[C@H](CCC(=O)O)NC(=O)[C@H](CCCNC(=N)N)NC(=O)[C@H](Cc1ccccc1)NC(=O)[C@H](CCC(=O)O)NC(=O)[C@H](CC(=O)O)NC(=O)[C@H](CC(C)C)NC(=O)[C@@H](NC(=O)[C@@H]1CCCN1)C(C)C)C(=O)N[C@@H](CCCCN)C(=O)N[C@@H](CCC(N)=O)C(=O)N[C@@H](CCCCN)C(=O)N[C@@H](CC(C)C)C(=O)N[C@@H](CCCCN)C(=O)O (H-PVLDEFREKLNE[Aib]L[Gla]ALKQKLK-OH)	> 160	75	–
142	–	CC(C)C[C@H](NC(=O)[C@H](C)NC(=O)[C@H](CCC(=O)O)NC(=O)[C@H](CC(N)=O)NC(=O)[C@H](CC(C)C)NC(=O)[C@H](CCCCN)NC(=O)[C@H](CC(C(=O)O)C(=O)O)NC(=O)[C@H](CCCNC(=N)N)NC(=O)[C@H](Cc1ccccc1)NC(=O)[C@H](CCC(=O)O)NC(=O)[C@H](CC(=O)O)NC(=O)[C@H](CC(C)C)NC(=O)[C@@H](NC(=O)[C@@H]1CCCN1)C(C)C)C(=O)N[C@@H](CCC(=O)O)C(=O)N[C@@H](C)C(=O)N[C@@H](CC(C)C)C(=O)N[C@@H](CCCCN)C(=O)N[C@@H](CCC(N)=O)C(=O)N[C@@H](CCCCN)C(=O)N[C@@H](CC(C)C)C(=O)N[C@@H](CCCCN)C(=O)O (H-PVLDEFR[Gla]KLNEALEALKQKLK-OH)	> 160	40	–
44	–	CC(C)C[C@H](NC(=O)[C@H](C)NC(=O)[C@H](CCC(=O)O)NC(=O)[C@H](CC(C)C)NC(=O)C(C)(C)NC(=O)[C@H](CCC(=O)O)NC(=O)[C@H](CC(N)=O)NC(=O)[C@H](CC(C)C)NC(=O)[C@H](CCCCN)NC(=O)[C@H](CC(C(=O)O)C(=O)O)NC(=O)[C@H](CCCNC(=N)N)NC(=O)[C@H](Cc1ccccc1)NC(=O)[C@H](CCC(=O)O)NC(=O)[C@H](CC(=O)O)NC(=O)[C@H](CC(C)C)NC(=O)[C@@H](NC(=O)[C@@H]1CCCN1)C(C)C)C(=O)N[C@@H](CCCCN)C(=O)N[C@@H](CCC(N)=O)C(=O)N[C@@H](CCCCN)C(=O)N[C@@H](CC(C)C)C(=O)N[C@@H](CCCCN)C(=O)O (H-PVLDEFR[Gla]KLNE[Aib]LEALKQKLK-OH)	> 160	75	–
2	–	CC.CC(C)C[C@H](NC(=O)[C@H](C)NC(=O)[C@H](CCC(=O)O)NC(=O)[C@H](CC(C)C)NC(=O)[C@@H]1CCCCC/C=C\CCCC[C@@H](NC(=O)[C@H](CCC(=O)O)NC(=O)[C@H](CC(=O)O)NC(=O)[C@H](CC(C)C)NC(=O)[C@@H](NC(=O)[C@@H]2CCCN2)C(C)C)C(=O)N[C@@H](CCCNC(=N)N)C(=O)N[C@@H](CCC(=O)O)C(=O)N[C@@H](CCCCN)C(=O)N[C@@H](CC(C)C)C(=O)N[C@@H](CC(N)=O)C(=O)N[C@@H](CCC(=O)O)C(=O)N1)C(=O)N[C@@H](CCCCN)C(=O)N[C@@H](CCC(N)=O)C(=O)N[C@@H](CCCCN)C(=O)N[C@@H](CC(C)C)C(=O)N[C@@H](CCCCN)C(=O)O (H-PVLDE[X1]REKLNE[X2]LEALKQKLK-OH; staple (Z) 6-13)	> 160	> 160	–
–	Not Active	H-PVLDEFREKLNEELEALKQKLK-OH	> 160	40	–
